The text below walks through data of ChEMBL document CHEMBL2040821, “Design, synthesis, and biological evaluation of 1-[(2-benzyloxyl/alkoxyl)methyl]-5-halo-6-aryluracils as potent HIV-1 non-nucleoside reverse transcriptase inhibitors with an improved drug resistance profile” (J Med Chem, 2012).

Data set [1] concerns the target Human immunodeficiency virus type 1 reverse transcriptase (Human immunodeficiency virus 1, UniProt Q72547). The data set is described as follows: Inhibition of HIV1 reverse transcriptase using poly(ra)/oligo(dT)15 homopolymer template as substrate after 1 hr.
The next data set concerns MT4. The data set is described as follows: Cytotoxicity against human MT4 cells after 3 days by XTT assay. The format is cell-based. As to conditions: mt4, 72 h. The method in brief:
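MT4 cells (5 × 10⁴/well) exposed to graded compound concentrations at 37 °C for 3 days. CCK-8 reagent then added, with a further 4 h at 37 °C for XTT formazan colour development. Absorbance read at 450 nm to give CC₅₀. Each compound run in triplicate.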
A general note: Tetrazolium assays rely on reduction of a dye to a coloured formazan, in cell work by metabolically active cells.

The subject of data set [2] is Human immunodeficiency virus 1. The data set is described as follows: Antiviral activity against HIV1 SF33 infected in human MT4 cells assessed as inhibition of viral p24 antigen production after 7 days by ELISA. The class given is functional, organism-based. The conditions noted are these: Human immunodeficiency virus 1, SF33, MT4, 168 h. The method in brief:
(§1)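 MT4 cells (4 × 10⁴/well) were infected with 200 TCID₅₀ of HIV-1 and incubated 2 h at 37 °C. Compounds were then added at serial dilutions. Each compound was run in triplicate, reported as mean SD.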
For orientation: An ELISA detects its analyte on a solid surface through an enzyme-linked reagent.

Data set [3] has as its system Human immunodeficiency virus 1. Description: Antiviral activity against NNRTI-resistant HIV1 A17 expressing reverse transcriptase K103N and Y181C mutant infected in human MT4 cells assessed as inhibition of viral p24 antigen production after 7 days by ELISA. The class given is functional, organism-based. The conditions noted are these: Human immunodeficiency virus 1, A17, MT4, 168 h. The method in brief: as §1

A short description of data set [4]: Selectivity index, ratio of CC50 for human MT4 cells to EC50 for HIV1 SF33. The format is toxicity, cell-based. As to conditions: read-out: Ratio CC50/EC50. The method, boiled down: (§2)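 SI is CC₅₀ in MT4 cells over EC₅₀ for each strain. For CC₅₀, MT4 cells (5 × 10⁴/well) were exposed to graded compound concentrations for 3 days at 37 °C, then given CCK-8/XTT for 4 h at 37 °C and read at 450 nm absorbance. Assays were run in triplicate.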

The nature of data set [5]: Selectivity index, ratio of CC50 for human MT4 cells to EC50 for NNRTI-resistant HIV1 A17 expressing reverse transcriptase K103N and Y181C mutant. The class given is toxicity, cell-based. As to conditions: read-out: Ratio CC50/EC50. The method in brief:
as §2

Data set [6] concerns Human immunodeficiency virus 1. Description: Ratio of nevirapine EC50 to compound EC50 for HIV1 SF33. The format is functional.

The structures appear in SMILES notation. pEC50, pIC50: −log10 of the molar value.

For the compound `CCOCn1c(Cc2ccccc2)c(I)c(=O)[nH]c1=O`, in data set [1], the negative logarithm of the IC50 (pIC50) (in general, the negative decadic logarithm of the IC50, by convention in mol/L) was 6.94.
Consider `CCOCn1c(Cc2cc(C)cc(C)c2)c(I)c(=O)[nH]c1=O`, for which the negative-log IC50 (pIC50) in data set [1] was 6.96. In addition, the CC50 (in general, the concentration at which the toxic effect on the cells reaches its halfway point) in the data set on MT4 came out at 142 µM. In addition, the pEC50 (in general, the EC50 on a negative log10 scale, so that one unit is a factor of ten) in data set [2] was 8.22; in data set [3], 6.20. Also, the selectivity ratio in data set [4] worked out at 23700; in data set [5], 222.
`CCOCn1c(Cc2cc(F)cc(F)c2)c(I)c(=O)[nH]c1=O` gave a pIC50 in data set [1] of 4.93. Further, the CC50 in the data set on MT4 was 300 µM. The results for the negative logarithm of the EC50 (pEC50) in data set [2] and in data set [3] were 6.27 and under 5.00, respectively. Further, the selectivity ratio in data set [4] was 559; in data set [5] it was under 30.
Compound `O=c1[nH]c(=O)n(COCc2ccccc2)c(Cc2ccccc2)c1I` had a negative-log IC50 (pIC50) in data set [1] of 8.00. In the data set on MT4, this compound came in with a CC50 of 74.8 µM. For the same compound, the negative-log EC50 (pEC50) in data set [2] was 7.35; in data set [3], under 5.00. Moreover, the selectivity ratio was 1660 in data set [4] and under 7 in data set [5].
With `Cc1cc(C)cc(Cc2c(I)c(=O)[nH]c(=O)n2COCc2ccccc2)c1`, in data set [1], the negative logarithm of the IC50 (pIC50) was 8.52. The compound further yielded a half-maximal cytotoxic concentration (CC50) in the data set on MT4 of 98.3 µM. The pEC50 in data set [2] was 8.70; in data set [3], 7.04. Also, the selectivity ratio in data set [4] was found to be 38200; in data set [5], 1080. The Ratio EC50 in data set [6] came out at 325.
The compound `O=c1[nH]c(=O)n(COCc2ccccc2)c(Cc2cc(F)cc(F)c2)c1I` showed a negative logarithm of the IC50 (pIC50) in data set [1] of 7.82. In addition, in the data set with MT4, the half-maximal cytotoxic concentration (CC50) was 121 µM. For the same compound, the values for the pEC50 in data set [2] and in data set [3] were 8.22 and 5.59, respectively. Further, the selectivity ratio in data set [4] was determined as 20200; in data set [5], 48. Also, in data set [6], the “Ratio EC50” value was 46.
In data set [1], `CCOCn1c(Cc2ccccc2)c(Br)c(=O)[nH]c1=O` gave a pIC50 of 5.74. The compound also came in with a CC50 with MT4 of 155 µM. The pEC50 in data set [2] is 5.68; in data set [3] it was under 5.00. For the same compound, the selectivity ratio in data set [4] was 75; in data set [5], under 15.5.
Turning to `CCOCn1c(Cc2cc(C)cc(C)c2)c(Br)c(=O)[nH]c1=O`, in data set [1], the pIC50 is 6.68.
`O=c1[nH]c(=O)n(COCc2ccccc2)c(Cc2ccccc2)c1Br`: the pIC50 in data set [1] was 5.82. This compound also yielded a CC50 in the data set with MT4 of 67.4 µM. The pEC50 in data set [2] was 5.76; in data set [3] it was under 5.00. For the same compound, the selectivity ratio in data set [4] is 39; in data set [5], under 6.7.
In turn, `Cc1cc(C)cc(Cc2c(Br)c(=O)[nH]c(=O)n2COCc2ccccc2)c1` showed a negative logarithm of the IC50 (pIC50) in data set [1] of 7.37. Further, the 50% cytotoxic concentration (CC50) in the data set on MT4 came to 152 µM. The results for the pEC50 in data set [2] and in data set [3] were 8.05 and 6.22, respectively. In addition, the selectivity ratio in data set [4] came out at 16900; in data set [5] it was 253.
`CCOCn1c(Cc2ccccc2)c(N(C)C)c(=O)[nH]c1=O` showed a negative-log IC50 (pIC50) in data set [1] of 6.79. This compound also came in with a half-maximal cytotoxic concentration (CC50) with MT4 of 166 µM. The values for the negative-log EC50 (pEC50) in data set [2] and in data set [3] were 6.21 and under 5.00, respectively. Also, the selectivity ratio is 270 in data set [4] and under 16.6 in data set [5].
In the case of `CCOCn1c(Cc2cc(C)cc(C)c2)c(N(C)C)c(=O)[nH]c1=O`, the pIC50 in data set [1] is 7.41.
`CN(C)c1c(Cc2ccccc2)n(COCc2ccccc2)c(=O)[nH]c1=O` had a negative-log IC50 (pIC50) in data set [1] of 7.92. In the data set with MT4, the CC50 came to 91.8 µM. Further, the pEC50 was 6.46 in data set [2] and under 5.00 in data set [3]. The selectivity ratio in data set [4] is 264; in data set [5], under 9.
In turn, `Cc1cc(C)cc(Cc2c(N(C)C)c(=O)[nH]c(=O)n2COCc2ccccc2)c1` gave a pIC50 in data set [1] of 7.68. The compound further displayed a CC50 in the data set with MT4 of 55.8 µM. Moreover, the pEC50 was 7.85 in data set [2] and 5.66 in data set [3]. Besides, the values for the selectivity ratio in data set [4] and in data set [5] were 5200 and 25, respectively. The “Ratio EC50” value in data set [6] worked out at 46.
Regarding `Cc1cc(C)cc(Cc2c(I)c(N)nc(=O)n2COCc2ccccc2)c1`, the negative-log IC50 (pIC50) in data set [1] was 5.14.
Same read-out and setting: in the case of `Cc1cc(C)cc(Cc2c(Br)c(N)nc(=O)n2COCc2ccccc2)c1` it was 4.79.
`CC(C)c1c(Cc2ccccc2)n(COCc2ccccc2)c(=O)[nH]c1=O`: the pIC50 in data set [1] is 7.70. This compound also registered a CC50 in the data set with MT4 of 84.6 µM. The pEC50 in data set [2] is 7.66; in data set [3] it was under 5.00. Also, the selectivity ratio in data set [4] is 3840; in data set [5] it was under 6.6.
On to `Cc1ccnc2c1NC(=O)c1cccnc1N2C1CC1` [NEVIRAPINE], for which, in the data set on MT4, the midpoint of cytotoxicity, the CC50, lay at 325 µM. Moreover, the pEC50 in data set [2] is 7.17; in data set [3] it was under 5.00.
